# AF4-AF9 inh: inhibitors of human MLL-AF4/AF9 interaction | P42568 | AlphaScreen, biotin-AF4 peptide binding to FLAG-AF9 | inhibition, % at 10 µM | hit rate 0.47% among 350,000;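 active = every replicate reaching a set inhibition limit, whatever the replicate mean, cut at about 25% in these data; inconclusive = mean inhibition reaches that limit but some replicates miss it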;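 also: 0% = plate neutral control median and 100% = total signal loss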
# RAD52 inh: RAD52 (human) annealing inhibition. P43351. recombinant RAD52 DNA annealing, FRET fluorescence. inhibition, % at 18.7 µM. hit rate 0.46% among 360,000;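 active = every replicate showing at least 50% inhibition; inconclusive = mean inhibition at least 50% but not in every replicate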
# E-selectin induc: E-selectin induction on HUVECs | hit rate 0.37% among 260,000 | HUVEC E-selectin immunofluorescence imaging; normalized: neutral wells 0, TNF-alpha wells 100 | AID 686992 | P16581 | activation, % at 7.58 µM;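 active = mean E-selectin-positive cell signal at least 10% of the positive control, reached in at least 60% of replicates, without over 20% cell loss; inconclusive = no rule given, readout overlaps actives, possibly toxicity-flagged; inactive = the rest, including those meeting only one limit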
#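 Read-out: % PE-positive cells | Test system: HUVEC | Doses: One compound dose added by pin transfer | Buffer or medium: EGM-2 over gelatin coat | Signal: Immunofluorescence imaging | Benchmarks: TNF-alpha, DMSO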
# rRNA inh HTS: inhibitors of bacterial rRNA selective over humanized ribosomes; hit rate 1.6% among 350,000; AID 720706; E. coli WT GFP vs humanized-ribosome RFP mutants, fluorescence, 24 h; hits give low values; DMSO median 0, no signal -100; GFP signal change (wild-type ribosome), % (concentration not given with the values);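 active = significant combined selectivity score with lowered wild-type GFP, culture density cut under 30%, mutant RFP and density less affected; inactive = any of these conditions unmet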
# RAD54 branch: RAD54 (human) branch migration inhibition; Q92698; RAD54 Holliday junction branch migration, FAM/BHQ fluorescence; inhibition, % at 10.4 µM; hit rate 0.14% among 360,000;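 active = mean normalized replicate activity at least 40 and at least half of replicates scoring 40 or more; inconclusive = only one of the two criteria met; inactive = mean below 40 and under half of replicates reaching 40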;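 also: 0% = median of neutral control wells and 100% = median of positive control wells; inhibitors cause a drop in the FAM fluorescence signal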
# Target sequence (Q92698 whole entry, looked up): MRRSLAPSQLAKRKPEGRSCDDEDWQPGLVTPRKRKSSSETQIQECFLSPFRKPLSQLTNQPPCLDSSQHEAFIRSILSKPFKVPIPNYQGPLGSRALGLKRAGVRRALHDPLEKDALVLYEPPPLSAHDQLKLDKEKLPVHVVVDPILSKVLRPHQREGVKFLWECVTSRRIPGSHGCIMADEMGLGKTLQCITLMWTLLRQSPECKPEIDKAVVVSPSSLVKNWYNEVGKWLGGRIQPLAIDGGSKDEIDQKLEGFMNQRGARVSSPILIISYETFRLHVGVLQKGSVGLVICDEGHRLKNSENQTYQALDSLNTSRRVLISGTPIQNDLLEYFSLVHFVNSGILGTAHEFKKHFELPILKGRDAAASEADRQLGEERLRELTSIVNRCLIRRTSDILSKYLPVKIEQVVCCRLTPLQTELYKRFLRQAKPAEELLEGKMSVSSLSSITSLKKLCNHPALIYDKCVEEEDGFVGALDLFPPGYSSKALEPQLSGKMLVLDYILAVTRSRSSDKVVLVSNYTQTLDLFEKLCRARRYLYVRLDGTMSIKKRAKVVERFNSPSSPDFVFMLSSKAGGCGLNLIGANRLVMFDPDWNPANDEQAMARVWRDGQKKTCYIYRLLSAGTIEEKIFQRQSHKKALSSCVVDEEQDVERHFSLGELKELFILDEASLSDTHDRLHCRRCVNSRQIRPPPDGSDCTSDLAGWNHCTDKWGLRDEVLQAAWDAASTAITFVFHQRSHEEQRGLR
# GSIS activator: primary screen for activators of insulin secretion dependent on glucose, INS-1E cells, GLuc reporter luminescence. INS-1E GLuc reporter insulin secretion, 2-3 h. activation, % at 16.6 µM. hit rate 0.61% among 370,000. AID 743287;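 active = lowest replicate activation of at least 40%, so every replicate reaches that level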;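 also: 0% = median of neutral control wells and 100% = median of IBMX positive control wells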
# DNA binder FP: binds DNA, flagging false RAD52 inhibitor hits; shares compounds with RAD52 inh; Salmon sperm DNA/acridine orange FP displacement, DNA binding; AC50, µM; hit rate 8% among 1,000; AID 652128;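 active = fitted half-maximal concentration for signal loss at or below twice the highest dose tested, in every separate run, actives reach about 64 µM in these data; inconclusive = runs disagree, or flat partial signal loss, or poor fit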
# * marks the source's active call; other numbers are inactive results; i = inactive; ? = inconclusive; / = not tested or not shown; ! = not confirmed by another sample. A selection: hits, their analogues and other compounds. The true share with any hit is near 2.6%.
SMILES,AF4-AF9 inh,RAD52 inh,E-selectin induc,rRNA inh HTS,RAD54 branch,GSIS activator,DNA binder FP
CCn1c2ccccc2c2cc(CN3CCN(Cc4cc(OC)ccc4O)CC3)ccc21,0.1,54.1*,-4.2,-9.3,5.0,-16.7,i
COc1ccc(N2CCc3c(C)nc4c(OC)cccc4c32)cc1,0.9,52.4*,3.6,-8.2,/,-4.4,i
COc1ccc(S(=O)(=O)N(C)C[C@H]2OCCCC[C@H](C)Oc3ccc(N(C)C)cc3C(=O)N([C@@H](C)CO)C[C@H]2C)cc1,/,/,0.1,-3.6,/,-2.8,/
OCCCCNCc1ccc(OCc2ccc(Cl)cc2Cl)cc1,-7.0,65.6*,/,4.0,19.5,2.0,i
Cc1ccc(C)n1-c1nnc(N2CCC(C(=O)NCCCN3CCN(C)CC3)CC2)s1,16.4,70.3*,-0.3,10.0,-5.1,12.0,i
CS(=O)(=O)Nc1ccc2c(c1)[C@H]1C[C@H](CC(=O)N3CCCCC3)O[C@H](CO)[C@H]1O2,/,/,0.2,3.4,-4.8,-4.4,/
Cc1ccc(NC(=O)N(C2=NCC(C)S2)c2ccccc2)cc1 (stereo unspecified),/,/,/,/,-1.0,/,/
CCN1CCN(c2cc(C)c3cc(NC(=S)N4CCOCC4)ccc3n2)CC1,3.9,77.9*,-0.2,0.4,/,29.0,i
Cc1ccn2cc(CNS(=O)(=O)c3ccc4ccccc4c3)nc2c1,-4.5,-27.4,/,-5.1,-7.2,16.5,/
CCN1CCN(c2cc(C)c3cc(NC(=O)c4cc(OC)cc(OC)c4)ccc3n2)CC1,16.2,54.6*,/,2.6,33.5,16.1,i
FC(F)(F)c1ccc(CN2CCN(Cc3ccco3)CC2)cc1,1.9,97.4*,1.2,6.3,-7.5,-5.6,i
O=C(C[n+]1ccc2ccccc2c1)c1ccc2ccc3ccccc3c2c1,15.2,89.9*,0.0,10.4,/,17.6,i
CCN1CCc2c(sc(NC(=O)c3cc4ccccc4cc3OC)c2C(N)=O)C1,11.1,75.7*,0.0,0.2,27.9,-1.8,i
Cc1cc(N2CCN(C)CC2)nc2ccc(NC(=S)N3CCN(c4ccccn4)CC3)cc12,16.0,70.6*,3.1,0.7,/,-0.8,i
COc1ccc(OC)c(CNC(=O)C2CCCN(S(=O)(=O)N3CCC(C)CC3)C2)c1 (stereo unspecified),3.5,-20.8,/,-4.6,-14.8,0.3,/
C=CCN1CCc2nc(N)sc2CC1,6.3,66.3*,0.6,/,11.8,/,i
C[C@@H]1CN([C@H](C)CO)C(=O)Cc2cc(NS(=O)(=O)c3ccc(F)cc3)ccc2O[C@@H]1CN(C)S(=O)(=O)c1cn(C)cn1,4.7,-5.2,-0.1,2.8,1.6,41.9,/
Cc1cc2[nH]c3c(c[n+](C)c4ccccc34)c2cc1C,17.8,104.3*,/,-52.0,/,-21.9,8.46µM*
O=C(NCC[C@@H]1CC[C@H](NC(=O)c2cnccn2)[C@H](CO)O1)Nc1ccc(F)cc1,11.7,14.4,0.2,-0.2,12.9,0.4,/
CCN1CCN(c2cc(C)c3cc(NC(=O)c4cnccn4)ccc3n2)CC1,5.3,59.2*,0.7,-0.8,46.8,/,i
CN(C)CCCNc1cc(O)c2ncccc2c1,76.2*,69.9*,-0.2,80.1,-1.2,-24.0,i
Cc1c(OCC(=O)NC2CC(C)(C)NC(C)(C)C2)ccc2c3c(c(=O)oc12)CCC3,-2.0,-0.7,/,5.6,13.6,33.4,/
CN(C)CCNc1nc(Oc2cccc(F)c2)c2sccc2n1,5.9,58.2*,-0.2,5.8,-3.5,9.0,i
O=C(CC(C(=O)O)c1cccc(Br)c1)c1ccc(Cl)cc1 (stereo unspecified),-0.4,107.8*,0.3,-33.0,8.7,/,i
CCCNC(=O)N1CC2(CCN(Cc3ccccn3)CC2)c2c(n(C)c3cc(OC)ccc23)[C@@H]1CO,-5.8,7.5,-0.1,-0.1,/,16.0,/
SMILES,AF4-AF9 inh,RAD52 inh,E-selectin induc,rRNA inh HTS,RAD54 branch,GSIS activator,DNA binder FP
COc1cc2ccccc2cc1C(=O)N(CCN(C)C)c1nc2ccc(Br)cc2s1,23.0,50.8*,-0.1,-7.5,6.8,-20.9,i
Cc1ccc(S(=O)(=O)N(C)C[C@@H]2Oc3ccc(NC(=O)Nc4c(C)noc4C)cc3C(=O)N([C@H](C)CO)C[C@@H]2C)cc1,-13.8,-9.6,1.2,-1.8,-1.7,7.5,/
CO[C@H]1CN(C)C(=O)c2cc(NS(C)(=O)=O)ccc2OC[C@H](C)N(C(=O)CC2CC2)C[C@@H]1C,0.2,2.2,-0.3,4.2,-6.8,7.6,/
CN(C)Cc1c(OC(=O)c2ccc(N)cc2)ccc2ccccc12,-3.7,59.1*,0.0,-6.2,-2.9,-18.3,i
CC(C)N1CCc2c(sc(NC(=O)c3cc4cc([N+](=O)[O-])ccc4s3)c2C(N)=O)C1,12.8,56.5*,-0.2,-12.7,23.4,11.2,i
O=C(Nc1ccccc1)N[C@H]1CC[C@H](CCn2cc(-c3ccccc3F)nn2)O[C@H]1CO,-1.1,-7.3,-0.4,-0.4,/,18.9,/
CN/C(=C\[N+](=O)[O-])NCCSCc1ccc(CN(C)C)o1,-9.4,60.7*,2.7,/,-10.2,/,i
C[C@H]1CN([C@@H](C)CO)C(=O)c2cc(-c3cccc(F)c3)cnc2O[C@H]1CN(C)C(=O)Nc1cc(F)ccc1F,0.6,-5.9,0.0,-3.1,-11.2,-28.9,/
COc1ccccc1-c1ccc([C@H]2[C@@H](CO)N3CCCCN(C(=O)NC4CCCC4)C[C@@H]23)cc1,0.2,6.4,-0.5,2.2,-2.9,-23.5,/
C[C@H]1CN([C@@H](C)CO)C(=O)CCCn2nncc2CO[C@@H]1CN(C)S(C)(=O)=O,/,/,0.2,2.2,/,9.0,/
C[n+]1ccccc1COc1ccc(C(C)(C)C)cc1,9.8,99.4*,/,10.2,/,/,i
CNC[C@@H]1Oc2c(NC(=O)C3CCOCC3)cccc2C(=O)N([C@@H](C)CO)C[C@@H]1C,-24.2,-15.2,0.2,3.7,5.1,13.4,/
COc1ccc(N2CCc3c(C)nc4c(OC)cc(OC)cc4c32)cc1,2.6,87.1*,0.2,-21.1,/,2.8,i
O=[N+]([O-])c1ccc(COc2ccccc2CN2CCCC2)cc1,2.0,77.2*,-0.5,-10.6,8.7,0.7,i
CCNC(=S)N1CCN(CCN2C(=O)c3cccc4cccc(c34)C2=O)CC1,-5.6,-15.8,4.2,13.9,29.0,-2.7,/
C[C@@H]1CN([C@H](C)CO)C(=O)c2cc(NC(=O)NC3CCCCC3)ccc2O[C@@H](C)CCCCO[C@@H]1CN(C)C(=O)Nc1ccc(F)cc1,-2.7,3.4,4.9,-1.8,/,3.3,/
COc1ccc(OC)c2sc(N(CCN(C)C)C(=O)c3cc(Cl)sc3Cl)nc12,21.4,51.0*,/,-2.2,/,-1.0,i

# Assay outcomes as filed in PubChem.
